In brackets after ≈: the same amount, converted by molar mass. Activity calls are given as the source filed them. No cut-off for these calls is given here.
Columns and labels:
[1] = AUClast in mouse at 10 mg/kg, po; format: ADME, organism-based; parameters: dose 10 mg/kg, time 0 - last, route oral; details: in vivo
[2] = Half life in human liver microsomes; format: ADME, Microsome
Autotaxin [3] = molecular target: Autotaxin (Homo sapiens, UniProt Q13822); experiment: Inhibition of C-terminal FLAG-tagged human autotaxin expressed in Freestyle 293 cells assessed as reduction in choline release from LPC 16:0 pre-incubated for 10 mins before LPC addition and measured after 1 hr by choline oxidase/HRP coupled assay; format: cell-based
[4] = Volume of distribution at steady state in dog at 1 mg/kg, iv; format: ADME, organism-based, Canis lupus familiaris; details: in vivo, read-out: Vdss
[5] = Thermodynamic solubility in pH 7.4 buffer; format: physicochemical; details: read-out: Therm_solubility
[6] = Half life in mouse at 10 mg/kg, po; format: ADME, organism-based; details: in vivo
[7] = Half life in rat at 1 mg/kg, iv; format: ADME, organism-based; details: in vivo
[8] = Clearance in mouse at 1 mg/kg, iv; format: ADME, organism-based; details: in vivo
Mus musculus = experiment: Anti-fibrotic activity in C57BL/6 mouse model of bleomycin-induced lung fibrosis assessed as reduction in hydroxyproline levels at 30 mg/kg, po BID for 21 days dosed 7 days after bleomycin treatment; format: functional, organism-based
How it was run: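 Mice given oral BID doses (30, 100 or 300 mg/kg) starting seven days after bleomycin. Killed 21 days after bleomycin; lung fibrosis scored by hydroxyproline in one group. GLPG1690 at 30 and 100 mg/kg BID as control. Medians and p-values against bleomycin + vehicle.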

[9] = Protein binding in human plasma; format: ADME, cell-free; details: read-out: PPB (converted)
[10] = molecular target: T1, Lysophosphatidic acid receptor 3 (Homo sapiens, UniProt Q9UBY5); experiment: Inhibition of LPAR3 (unknown origin)
T1 sequence (Q9UBY5 whole entry): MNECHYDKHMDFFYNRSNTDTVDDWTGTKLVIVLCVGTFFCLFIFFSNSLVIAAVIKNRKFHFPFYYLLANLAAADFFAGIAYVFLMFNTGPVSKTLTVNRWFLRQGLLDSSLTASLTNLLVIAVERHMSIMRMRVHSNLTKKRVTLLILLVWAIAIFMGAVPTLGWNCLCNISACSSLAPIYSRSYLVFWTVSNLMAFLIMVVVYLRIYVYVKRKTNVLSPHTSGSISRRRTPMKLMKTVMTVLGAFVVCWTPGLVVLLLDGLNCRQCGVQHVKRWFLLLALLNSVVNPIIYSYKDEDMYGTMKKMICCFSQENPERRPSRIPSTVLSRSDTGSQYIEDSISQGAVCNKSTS

[11] = Volume of distribution at steady state in rat at 1 mg/kg, iv; format: ADME, organism-based; details: in vivo, read-out: Vdss
Autotaxin (Mus musculus) = Autotaxin (Mus musculus) (UniProt Q9R1E6); experiment: Potency index, ratio of IC50 for GLPG1690 to IC50 for test compound for inhibition of autotaxin in mouse plasma assessed as reduction in LPA (18:2) production incubated for 2 hrs LC-MS-/MS analysis; format: cell-free
Autotaxin [12] = molecular target: Autotaxin (Mus musculus, UniProt Q9R1E6); experiment: Inhibition of autotaxin in mouse plasma assessed as reduction in LPA (18:2) production incubated for 2 hrs LC-MS-/MS analysis; format: cell-free
Cytochrome P450 3A4 = Cytochrome P450 3A4 (Homo sapiens, UniProt P08684); experiment: Inhibition of CYP3A4 (unknown origin); format: ADME
[13] = Protein binding in rat plasma; format: ADME, cell-free; details: read-out: PPB (converted)
Cytochrome P450 1A2 = molecular target: T2, Cytochrome P450 1A2 (Homo sapiens, UniProt P05177); experiment: Inhibition of CYP1A2 (unknown origin); format: ADME
T2 sequence (P05177 whole entry): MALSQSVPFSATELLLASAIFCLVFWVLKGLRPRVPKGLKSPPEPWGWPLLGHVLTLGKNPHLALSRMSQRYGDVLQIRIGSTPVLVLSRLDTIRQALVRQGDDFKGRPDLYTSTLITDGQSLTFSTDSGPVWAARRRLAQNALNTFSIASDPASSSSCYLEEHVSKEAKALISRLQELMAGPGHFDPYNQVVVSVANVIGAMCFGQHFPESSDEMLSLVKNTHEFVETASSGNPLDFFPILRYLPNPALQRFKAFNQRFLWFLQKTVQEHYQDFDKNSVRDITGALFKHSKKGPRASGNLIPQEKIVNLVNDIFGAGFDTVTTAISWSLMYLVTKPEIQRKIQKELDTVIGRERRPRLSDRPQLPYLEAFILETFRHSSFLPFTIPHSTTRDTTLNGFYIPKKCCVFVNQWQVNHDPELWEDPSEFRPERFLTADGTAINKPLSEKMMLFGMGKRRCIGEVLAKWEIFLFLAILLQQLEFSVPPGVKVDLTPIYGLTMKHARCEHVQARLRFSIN

[14] = molecular target: T3, Ectonucleotide pyrophosphatase/phosphodiesterase family member 1 (Homo sapiens, UniProt P22413); experiment: Inhibition of ENPP1 (unknown origin)
T3 sequence (P22413 whole entry): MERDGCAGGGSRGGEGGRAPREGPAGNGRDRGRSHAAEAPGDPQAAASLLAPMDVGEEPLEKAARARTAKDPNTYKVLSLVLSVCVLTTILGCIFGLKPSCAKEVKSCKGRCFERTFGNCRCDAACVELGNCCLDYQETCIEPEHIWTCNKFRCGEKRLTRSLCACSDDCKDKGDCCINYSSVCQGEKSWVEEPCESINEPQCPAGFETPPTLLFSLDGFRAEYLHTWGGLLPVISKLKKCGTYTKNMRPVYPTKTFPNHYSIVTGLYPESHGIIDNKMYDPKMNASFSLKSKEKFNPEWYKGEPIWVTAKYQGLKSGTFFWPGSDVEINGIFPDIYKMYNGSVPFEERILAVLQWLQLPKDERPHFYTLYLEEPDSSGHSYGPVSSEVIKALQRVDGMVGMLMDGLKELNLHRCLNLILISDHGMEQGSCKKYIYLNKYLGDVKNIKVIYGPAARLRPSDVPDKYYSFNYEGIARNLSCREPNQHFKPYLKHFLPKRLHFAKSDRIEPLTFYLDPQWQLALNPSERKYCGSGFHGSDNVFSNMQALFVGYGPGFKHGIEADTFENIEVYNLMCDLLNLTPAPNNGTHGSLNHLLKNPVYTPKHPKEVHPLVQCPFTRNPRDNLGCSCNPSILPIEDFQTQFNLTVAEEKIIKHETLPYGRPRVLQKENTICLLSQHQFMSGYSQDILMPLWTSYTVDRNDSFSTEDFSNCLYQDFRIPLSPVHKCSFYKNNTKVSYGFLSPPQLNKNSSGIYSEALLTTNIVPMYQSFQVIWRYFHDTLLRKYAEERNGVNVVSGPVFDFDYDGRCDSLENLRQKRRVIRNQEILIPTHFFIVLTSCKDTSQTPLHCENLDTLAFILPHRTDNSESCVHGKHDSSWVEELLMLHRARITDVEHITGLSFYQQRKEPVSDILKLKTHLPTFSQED

[15] = AUClast in rat at 5 mg/kg, po; format: ADME, organism-based; parameters: dose 5 mg/kg, route oral, time 0 - last; details: in vivo

Chain of Cytochrome P450 3A4 (P08684 whole entry): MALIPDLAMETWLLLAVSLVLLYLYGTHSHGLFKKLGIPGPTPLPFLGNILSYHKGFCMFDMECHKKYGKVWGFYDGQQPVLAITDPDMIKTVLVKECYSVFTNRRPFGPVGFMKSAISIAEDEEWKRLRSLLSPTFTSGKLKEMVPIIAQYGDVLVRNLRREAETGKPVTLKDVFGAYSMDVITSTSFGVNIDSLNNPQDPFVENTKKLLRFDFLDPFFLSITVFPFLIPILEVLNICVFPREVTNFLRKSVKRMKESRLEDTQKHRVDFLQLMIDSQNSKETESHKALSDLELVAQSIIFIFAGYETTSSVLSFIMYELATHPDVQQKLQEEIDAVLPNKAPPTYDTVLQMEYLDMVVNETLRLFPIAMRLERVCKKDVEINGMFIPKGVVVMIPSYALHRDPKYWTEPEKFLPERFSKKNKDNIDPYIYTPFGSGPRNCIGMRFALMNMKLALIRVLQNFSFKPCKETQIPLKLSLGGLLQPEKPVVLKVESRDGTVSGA

Q: For CC(C)[C@@H](NC(=O)c1cc(C(F)(F)F)ccc1F)C(=O)N1CCC2(CC1)C(=O)N(C)C(=O)N2c1ccc2[nH]ncc2c1, which AUC(0-t) [1] is on record?
A: 2590 ng·h/mL

Q: And the half-life [2]?
A: 8.88 h

Q: And the IC50 (Autotaxin [3])?
A: 0.055 µM

Q: And the Vd [4]?
A: 0.655 L/kg

Q: What about the solubility thermodynamic [5] of the same compound?
A: 452 µM (≈ 266 µg/mL)

Q: And the half-life [6]?
A: 2.5 h

Q: What about the half-life [7] of the same compound?
A: 1.5 h

Q: And the clearance [8]?
A: 54 mL/min/kg

Q: And the Activity (Mus musculus)?
A: inactive

Q: And the fraction unbound [9]?
A: 0.113

Q: And the IC50 [10]?
A: > 10 µM

Q: What about the Vd [11] of the same compound?
A: 1.98 L/kg

Q: And the Ratio IC50 (Autotaxin (Mus musculus))?
A: 60

Q: What about the IC50 (Autotaxin [12]) of the same compound?
A: 0.007 µM

Q: And the IC50 (Cytochrome P450 3A4)?
A: > 50 µM

Q: What about the fraction unbound [13] of the same compound?
A: 0.273

Q: And the IC50 (Cytochrome P450 1A2)?
A: > 50 µM

Q: What about the IC50 [14] of the same compound?
A: > 10 µM

Q: What about the AUC(0-t) [15] of the same compound?
A: 518 ng·h/mL

— ChEMBL document CHEMBL4610127, “Novel Autotaxin Inhibitor for the Treatment of Idiopathic Pulmonary Fibrosis: A Clinical Candidate Discovered Using DNA-Encoded Chemistry” (J Med Chem, 2020)
